Reference: article PMC3728731 (Chemmedchem, 2013)
Where “and” joins values, the source holds several entries; their conditions need not be identical. Identical values can stand only once.

What was measured:
TbGSK3 [1] = target: T1, TbGSK3 (Trypanosoma brucei brucei, UniProt Q388M1); assay: TbGSK3 radiometric Flashplate potency assay; type: biochemical; conditions: for IC50: IC50 TbGSK3, Flashplate, 1 μM ATP (<KM); for fold less active than 8 against TbGSK3: compared with compound 8
T1 sequence (Q388M1 1-352): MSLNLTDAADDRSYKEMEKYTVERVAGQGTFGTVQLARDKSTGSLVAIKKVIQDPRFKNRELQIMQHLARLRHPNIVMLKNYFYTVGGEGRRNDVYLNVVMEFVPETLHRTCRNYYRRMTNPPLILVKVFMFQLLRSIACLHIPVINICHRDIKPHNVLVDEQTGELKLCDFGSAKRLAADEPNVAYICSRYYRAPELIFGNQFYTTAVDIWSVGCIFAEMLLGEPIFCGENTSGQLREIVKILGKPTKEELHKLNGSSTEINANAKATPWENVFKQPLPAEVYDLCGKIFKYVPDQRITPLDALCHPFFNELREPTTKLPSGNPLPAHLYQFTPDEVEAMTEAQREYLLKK
Procedure, shortened: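 Radiometric streptavidin Flashplate capture of biotinylated phosphoproduct. MBP-fused short TbGSK3 (2.5 nM), 1 μM biotinylated GSP2, 1 μM ATP plus 3.7 KBq [γ-³³P]ATP/well. 10-point titration, 30 μM–0.3 nM final, 1% DMSO. IC50 by four-parameter fit; ligand efficiency = [−RT ln(IC50)]/heavy-atom count.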

HsGSK3β = HsGSK3β (Homo sapiens, UniProt P49841); assay: HsGSK3β radiometric Flashplate assay; type: biochemical
Sequence of HsGSK3β (P49841 whole entry): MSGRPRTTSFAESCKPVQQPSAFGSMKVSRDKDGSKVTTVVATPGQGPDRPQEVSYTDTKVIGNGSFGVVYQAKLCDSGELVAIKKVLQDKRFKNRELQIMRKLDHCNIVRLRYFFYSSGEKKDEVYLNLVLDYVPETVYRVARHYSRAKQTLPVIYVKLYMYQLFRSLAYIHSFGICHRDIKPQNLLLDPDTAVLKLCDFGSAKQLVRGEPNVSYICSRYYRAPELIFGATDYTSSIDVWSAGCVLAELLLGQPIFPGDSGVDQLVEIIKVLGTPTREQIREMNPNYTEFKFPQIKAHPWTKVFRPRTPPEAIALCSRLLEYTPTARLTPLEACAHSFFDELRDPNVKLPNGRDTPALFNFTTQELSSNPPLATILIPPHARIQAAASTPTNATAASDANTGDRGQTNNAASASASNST

TbGSK3 [2] = target: T1, TbGSK3; assay: Mechanism of inhibition of TbGSK3; type: biochemical; conditions: for mechanism of inhibition: versus ATP, saturating GSP2
Procedure, shortened: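 Rates (CPM) measured at 10 test-compound concentrations × four ATP concentrations, GSP2 phosphopeptide saturating. Lineweaver–Burk plots examined for competitive, mixed or uncompetitive patterns; apparent K_i calculated.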

[3] = test system: MRC5 (human lung fibroblast) cells; assay: MRC5 proliferation assay; type: cell-based; conditions: T. brucei versus MRC5
Procedure, shortened: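 MRC5 human lung fibroblasts, 2×10³ cells/well, grown in MEM with 10% foetal bovine serum. Test compound from 50 μM to 0.5 nM. Incubated 69 h at 37 °C, 5% CO₂. Resazurin added (50 μM final), then a further 4 h under the same conditions. Read by fluorescence.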

GSK3 = GSK3 (Homo sapiens, UniProt P49841); assay: Mammalian kinase selectivity panel; type: biochemical; conditions: read-out: inhibition of GSK3
Sequence of GSK3 (P49841 whole entry): as above
Procedure, shortened: (§1)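 Run by the University of Dundee DSTT mammalian panel, which then held 76 kinases. Test compound screened in duplicate at 10 μM. Each kinase assayed with ATP below its apparent K_M for ATP.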

CDK2-Cyclin A = CDK2-Cyclin A (Homo sapiens, UniProt P24941); assay: Mammalian kinase selectivity panel; type: biochemical; conditions: read-out: inhibition of CDK2
Procedure, shortened: as §1

76 mammalian kinases = assay: Mammalian kinase selectivity panel, whole panel; type: biochemical; conditions: 10 μM

| IC50 (TbGSK3 [1]) | IC50 (HsGSK3β) [nM] | fold less active than 8 against TbGSK3 (TbGSK3 [1]) | Structure (SMILES) | also measured |
| --- | --- | --- | --- | --- |
| 20 nM | 5 |  | Nc1nc(Nc2ccccc2)sc1C(=O)c1c(F)cccc1F [Compound 14, (4-Amino-2-(phenylamino)thiazol-5-yl)(2,6-difluorophenyl)methanone] | Ki (TbGSK3 [2]): 50 ± 10 nM; mechanism of inhibition (TbGSK3 [2]): ATP-competitive |
| 400 nM | 2000 |  | COc1cccc(OC)c1C(=O)c1sc(Nc2ccccc2)nc1N [Compound 15, (4-Amino-2-(phenylamino)thiazol-5-yl)(2,6-dimethoxyphenyl)methanone] | fold less active than 14 against TbGSK3 (TbGSK3 [1]; compared with compound 14): over 10 fold |
| 100 nM | 5 |  | Nc1nc(Nc2ccccc2)sc1C(=O)c1cccc(Br)c1 [Compound 16, (4-Amino-2-(phenylamino)thiazol-5-yl)(3-bromophenyl)methanone] |  |
| 200 nM | 200 | approximately 10 fold | Cc1cccc(C)c1Nc1nc(N)c(C(=O)c2ccccc2)s1 [Compound 17, (4-Amino-2-((2,6-dimethylphenyl)amino)thiazol-5-yl)(phenyl)methanone] |  |
| 60 nM | 2 |  | Cc1ccc(Nc2nc(N)c(C(=O)c3ccccc3)s2)cc1C [Compound 18, (4-Amino-2-((3,4-dimethylphenyl)amino)thiazol-5-yl)(phenyl)methanone] |  |
| 190 nM and 200 nM | 2 | sixfold | Nc1nc(NC2CCCCC2)sc1C(=O)c1ccccc1 [Compound 19, (4-Amino-2-(cyclohexylamino)thiazol-5-yl)(phenyl)methanone] | Ki (TbGSK3 [2]): 250 ± 30 nM; mechanism of inhibition (TbGSK3 [2]): ATP-competitive |
| 700 nM | 20 |  | Nc1nc(NCC2CCCCC2)sc1C(=O)c1ccccc1 [Compound 20, (4-Amino-2-((cyclohexylmethyl)amino)thiazol-5-yl)(phenyl)methanone] |  |
| 500 nM | 3 |  | Nc1nc(NCCc2ccccc2)sc1C(=O)c1ccccc1 [Compound 21, (4-Amino-2-(phenethylamino)thiazol-5-yl)(phenyl)methanone] |  |
| 12000 nM |  | ~300 fold | CC(C)(C)C(=O)c1sc(NC2CCCCC2)nc1N [Compound 22, 1-(4-Amino-2-(cyclohexylamino)thiazol-5-yl)-2,2-dimethylpropan-1-one] | selectivity over the human MRC5 cell line [3]: > 150 fold; inhibition at 10 µM (GSK3): > 70%; inhibition at 10 µM (CDK2-Cyclin A): > 70%; kinases of the panel inhibited at the >90 % level (76 mammalian kinases): did not inhibit any kinase at the >90 % level |
